ChEMBL document CHEMBL1132974 (J Med Chem, 2000)
Several values for one entry are separate records, joined by “and”; a condition that tells them apart may be missing. Equal entries are not always repeated.

Tests used:
[1] = target: Muscarinic acetylcholine receptor M3 (Cavia porcellus, UniProt Q8VH26); experiment: Compound was evaluated for its antagonist affinity towards Muscarinic acetylcholine receptor M3 of guinea pig; format: functional; conditions: read-out: pA2 (converted)
Method in brief: (§1)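 Functional antagonism assays in guinea-pig tissues, each run with 1 µM mepyramine present: M3 (whole ileum), β1 (right atrium), 5-HT1B (iliac artery), 5-HT3 (quiescent ileal longitudinal muscle with myenteric plexus). Results are given as apparent pA2, or pD'2 when only curve depression occurred.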

[2] = target: Histamine H1 receptor (Cavia porcellus) (UniProt P31389); experiment: Negative logarithm of receptor dissociation constant Kp was reported in guinea pig ileum whole segment; format: functional, tissue-based
Method in brief: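 Guinea-pig ileum (0.1 µM atropine, 37 °C Tyrode's). […] Where several partial-agonist concentrations were used, the overall value comes from a Kaumann-Marano plot with slope constrained to unity.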

Histamine H1 receptor [3] = target: T1, Histamine H1 receptor (Cavia porcellus, UniProt P31389); experiment: Antagonism of guinea pig ileum contraction at 100 nM mepyramine; format: functional, tissue-based; conditions: read-out: pA2 (converted)
Method in brief: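 Guinea-pig whole ileal segments (2.0–2.5 cm), isotonic, preload 0.5 g, Tyrode's at 37 °C, 95% O2/5% CO2, with 0.1 µM atropine throughout. […] Apparent pA2 = −log c + log(r−1); full pA2 from Schild plot, slope fixed at 1.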

Histamine H1 receptor [4] = target: T1, Histamine H1 receptor; experiment: Effective concentration for agonism activity in endothelium-denuded guinea pig aortic segment; format: functional, tissue-based, Aorta
Method in brief: (§2)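 Guinea-pig thoracic aortic rings (2–4 mm), endothelium rubbed off, isometric (10 mN), modified Krebs-Henseleit (1.80 mM Ca2+), 37 °C. Cimetidine, corticosterone and cocaine (30 µM each), prazosin and yohimbine (0.3 µM each) and propranolol (0.1 µM) were present. […] The pEC50 shift was corrected using untreated control preparations.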

[5] = target: Histamine H1 receptor (Rattus norvegicus) (UniProt P31390); experiment: The compound was evaluated for intrinsic activity in relaxed rat aortic rings with intact endothelium, submaximally precontracted with 15.8 nM U-46,619; format: functional, tissue-based; design: unit not given here; conditions: Aorta
Target sequence in this assay (P31390 whole entry): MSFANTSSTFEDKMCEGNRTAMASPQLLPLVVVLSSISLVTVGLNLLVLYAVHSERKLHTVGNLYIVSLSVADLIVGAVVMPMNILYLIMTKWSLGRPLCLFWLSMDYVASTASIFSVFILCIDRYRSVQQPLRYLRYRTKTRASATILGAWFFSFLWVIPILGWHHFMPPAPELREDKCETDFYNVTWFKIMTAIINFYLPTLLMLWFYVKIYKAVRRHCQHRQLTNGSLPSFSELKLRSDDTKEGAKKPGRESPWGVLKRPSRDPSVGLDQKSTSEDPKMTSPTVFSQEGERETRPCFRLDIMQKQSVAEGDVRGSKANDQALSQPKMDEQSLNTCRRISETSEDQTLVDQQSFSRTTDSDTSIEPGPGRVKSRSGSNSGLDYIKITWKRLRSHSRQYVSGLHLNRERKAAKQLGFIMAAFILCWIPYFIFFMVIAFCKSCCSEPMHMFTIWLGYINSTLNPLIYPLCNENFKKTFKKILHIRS

Histamine H1 receptor [6] = target: T2, Histamine H1 receptor (Rattus norvegicus, UniProt P31390); experiment: Effective concentration for agonism activity in relaxed rat aortic rings with intact endothelium, submaximally precontracted with 15.8 nM U-46,619; format: functional, tissue-based, Aorta
Histamine H1 receptor [7] = target: T1, Histamine H1 receptor; experiment: Effective concentration for agonist activity in guinea pig ileum whole segment; format: functional, tissue-based
Histamine H3 receptor = Histamine H3 receptor (Cavia porcellus, UniProt Q9JI35); experiment: Compound was evaluated for its antagonist affinity towards Histamine H3 receptor of guinea pig; format: functional; conditions: read-out: pA2 (converted)
Method in brief: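 Electrically stimulated guinea-pig ileal longitudinal muscle with myenteric plexus, isometric (7.5 mN). Cumulative (R)-α-methylhistamine curves were run with and without test compound (20 min), with 1 µM mepyramine present. Values were apparent pA2, or pD'2 where curves were depressed.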

[8] = target: Histamine H1 receptor (Rattus norvegicus) (UniProt P31390); experiment: Compound was evaluated for mepyramine antagonism effects in rat aorta (relaxation) at a mepyramine concentration of 100 nM; conditions: read-out: pA2 (converted)
Target sequence in this assay (P31390 whole entry, looked up): as the sequence (P31390 whole entry) above

Histamine H2 receptor = Histamine H2 receptor (Cavia porcellus, UniProt P47747); experiment: Compound was evaluated for its antagonist affinity towards Histamine H2 receptor of guinea pig; format: functional; conditions: read-out: pA2 (converted)
[9] = target: Beta-1 adrenergic receptor (Cavia porcellus, UniProt B0FL73); experiment: Compound was evaluated for its antagonist affinity towards Beta-1 adrenergic receptor of guinea pig; format: functional; conditions: read-out: pA2 (converted); method in brief: as §1
Histamine H1 receptor [10] = target: T1, Histamine H1 receptor; experiment: Compound was evaluated for mepyramine antagonism effects in guinea pig aorta (contraction) at a mepyramine concentration of 100 nM; format: functional, tissue-based; conditions: read-out: pA2 (converted)
Method in brief: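 Guinea-pig aortic rings with endothelium damaged, isometric (10 mN), 37 °C Krebs-Henseleit. Agonist curves were run with mepyramine (100 nM, about 60 min) after threshold PGF2α precontraction. Apparent pA2 = −log c + log(r−1).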

[11] = target: 5-hydroxytryptamine receptor 4 (Rattus norvegicus, UniProt Q62758); experiment: Compound was evaluated for its antagonist affinity towards 5-hydroxytryptamine 4 receptor of rat; format: functional; conditions: read-out: pA2 (converted)
Method in brief: (§3)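 Functional antagonism in rat tissues: α1D (thoracic aorta), 5-HT2A (tail artery), 5-HT4 (oesophageal tunica muscularis mucosae). Results are given as apparent pA2 from single-concentration rightward shifts, or pD'2 when only curve depression occurred.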

Histamine H1 receptor [12] = target: T2, Histamine H1 receptor; experiment: Compound was evaluated for mepyramine antagonism effects in rat aorta (relaxation) at a mepyramine concentration of 100 nM; conditions: read-out: pA2 (converted)
[13] = target: T3, Alpha-1D adrenergic receptor (Rattus norvegicus, UniProt P23944); experiment: Compound was evaluated for its antagonist affinity towards Alpha-1D adrenergic receptor of rat; format: functional; conditions: read-out: pA2 (converted); method in brief: as §3
T3 sequence (P23944 whole entry): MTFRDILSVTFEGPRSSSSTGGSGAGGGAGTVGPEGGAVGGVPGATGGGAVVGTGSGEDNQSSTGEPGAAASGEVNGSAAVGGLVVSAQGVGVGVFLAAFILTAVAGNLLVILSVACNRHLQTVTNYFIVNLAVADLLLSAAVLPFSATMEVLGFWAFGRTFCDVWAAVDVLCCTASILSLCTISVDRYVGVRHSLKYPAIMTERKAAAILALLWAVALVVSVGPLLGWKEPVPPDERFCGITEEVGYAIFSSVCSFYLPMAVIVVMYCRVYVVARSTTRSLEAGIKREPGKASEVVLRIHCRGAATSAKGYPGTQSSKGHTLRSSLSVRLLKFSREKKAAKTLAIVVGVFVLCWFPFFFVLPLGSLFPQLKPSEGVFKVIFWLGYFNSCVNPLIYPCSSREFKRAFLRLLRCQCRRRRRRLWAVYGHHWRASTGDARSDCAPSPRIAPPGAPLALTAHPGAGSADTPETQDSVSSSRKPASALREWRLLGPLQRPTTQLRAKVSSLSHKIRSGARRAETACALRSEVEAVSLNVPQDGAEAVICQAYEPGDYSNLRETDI

[14] = target: 5-hydroxytryptamine receptor 2A (Rattus norvegicus, UniProt P14842); experiment: Compound was evaluated for its antagonist affinity towards 5-hydroxytryptamine 2A receptor of rat; format: functional; conditions: read-out: pA2 (converted); method in brief: as §3
Histamine H1 receptor [15] = target: T1, Histamine H1 receptor; experiment: Effective concentration for agonism activity in Endothelium-Denuded guinea pig aortic segment; format: functional, tissue-based, Aorta; method in brief: as §2
[16] = target: Serotonin 3 (5-HT3) receptor; experiment: Compound was evaluated for its antagonist affinity towards 5-hydroxytryptamine 3 receptor of guinea pig; format: functional, Cavia porcellus; method in brief: as §1
Cavia porcellus = species: Cavia porcellus; experiment: Mepyramine concentration required to antagonise histaprodifens compound induced effects in guinea pig or rat assays; format: functional, organism-based
[17] = target: Histamine H1 receptor (Cavia porcellus) (UniProt P31389); experiment: concentration of mepyramine was determined; format: functional

Chain of Histamine H1 receptor (Cavia porcellus) (P31389 whole entry): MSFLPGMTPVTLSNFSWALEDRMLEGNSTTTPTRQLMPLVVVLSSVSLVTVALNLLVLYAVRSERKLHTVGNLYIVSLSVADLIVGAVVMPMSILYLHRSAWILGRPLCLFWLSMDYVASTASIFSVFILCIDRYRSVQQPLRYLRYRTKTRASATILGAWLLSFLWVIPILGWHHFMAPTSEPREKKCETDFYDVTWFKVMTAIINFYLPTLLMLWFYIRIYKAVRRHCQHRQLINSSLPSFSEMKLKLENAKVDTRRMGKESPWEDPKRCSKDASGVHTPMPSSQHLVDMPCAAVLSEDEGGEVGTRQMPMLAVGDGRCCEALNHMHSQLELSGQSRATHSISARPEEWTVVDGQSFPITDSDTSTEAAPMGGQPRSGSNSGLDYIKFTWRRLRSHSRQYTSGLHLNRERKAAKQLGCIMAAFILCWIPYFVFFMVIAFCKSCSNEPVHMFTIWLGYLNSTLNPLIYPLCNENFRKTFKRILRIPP
T1 sequence (P31389 whole entry): as above
T2 sequence (P31390 whole entry): as the sequence (P31390 whole entry) above
Chain of Histamine H3 receptor (Q9JI35 whole entry): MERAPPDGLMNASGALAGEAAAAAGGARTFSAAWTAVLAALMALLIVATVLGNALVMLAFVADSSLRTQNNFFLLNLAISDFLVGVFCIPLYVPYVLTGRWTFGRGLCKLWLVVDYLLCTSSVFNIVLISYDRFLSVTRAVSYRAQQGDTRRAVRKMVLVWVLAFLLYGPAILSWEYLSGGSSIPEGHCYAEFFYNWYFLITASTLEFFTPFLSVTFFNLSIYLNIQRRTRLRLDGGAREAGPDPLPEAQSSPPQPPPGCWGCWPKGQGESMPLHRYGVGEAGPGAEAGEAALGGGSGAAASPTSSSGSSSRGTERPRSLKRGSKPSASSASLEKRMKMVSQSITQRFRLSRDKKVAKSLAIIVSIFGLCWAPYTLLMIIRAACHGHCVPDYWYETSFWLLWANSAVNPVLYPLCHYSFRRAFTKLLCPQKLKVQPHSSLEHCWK
Chain of Muscarinic acetylcholine receptor M3 (Q8VH26 whole entry): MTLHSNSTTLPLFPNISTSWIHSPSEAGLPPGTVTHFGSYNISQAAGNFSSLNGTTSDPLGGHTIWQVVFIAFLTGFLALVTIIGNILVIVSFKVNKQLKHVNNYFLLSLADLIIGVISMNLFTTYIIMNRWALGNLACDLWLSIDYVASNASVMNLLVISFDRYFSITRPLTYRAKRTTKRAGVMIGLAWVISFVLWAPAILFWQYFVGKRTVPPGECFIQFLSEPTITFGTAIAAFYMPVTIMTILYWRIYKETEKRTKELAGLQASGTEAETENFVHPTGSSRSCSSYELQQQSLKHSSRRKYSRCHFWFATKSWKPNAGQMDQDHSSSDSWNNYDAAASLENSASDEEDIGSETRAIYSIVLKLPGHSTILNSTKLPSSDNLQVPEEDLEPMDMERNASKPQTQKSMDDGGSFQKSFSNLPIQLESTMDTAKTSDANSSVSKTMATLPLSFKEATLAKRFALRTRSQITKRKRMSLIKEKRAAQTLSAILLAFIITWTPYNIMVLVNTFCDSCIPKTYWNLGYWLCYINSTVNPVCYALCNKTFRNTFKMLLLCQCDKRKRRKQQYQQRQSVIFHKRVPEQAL
Chain of Histamine H2 receptor (P47747 whole entry): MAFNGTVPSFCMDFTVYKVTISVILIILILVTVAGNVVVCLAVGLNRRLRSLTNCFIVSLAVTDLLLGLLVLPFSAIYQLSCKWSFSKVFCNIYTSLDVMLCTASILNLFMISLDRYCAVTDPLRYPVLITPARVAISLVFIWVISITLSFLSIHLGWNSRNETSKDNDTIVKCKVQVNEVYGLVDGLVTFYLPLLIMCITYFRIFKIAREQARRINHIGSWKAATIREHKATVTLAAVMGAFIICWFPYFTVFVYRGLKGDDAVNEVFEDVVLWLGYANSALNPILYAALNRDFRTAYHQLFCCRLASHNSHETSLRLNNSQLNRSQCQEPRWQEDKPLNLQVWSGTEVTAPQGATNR
Chain of Beta-1 adrenergic receptor (B0FL73 whole entry): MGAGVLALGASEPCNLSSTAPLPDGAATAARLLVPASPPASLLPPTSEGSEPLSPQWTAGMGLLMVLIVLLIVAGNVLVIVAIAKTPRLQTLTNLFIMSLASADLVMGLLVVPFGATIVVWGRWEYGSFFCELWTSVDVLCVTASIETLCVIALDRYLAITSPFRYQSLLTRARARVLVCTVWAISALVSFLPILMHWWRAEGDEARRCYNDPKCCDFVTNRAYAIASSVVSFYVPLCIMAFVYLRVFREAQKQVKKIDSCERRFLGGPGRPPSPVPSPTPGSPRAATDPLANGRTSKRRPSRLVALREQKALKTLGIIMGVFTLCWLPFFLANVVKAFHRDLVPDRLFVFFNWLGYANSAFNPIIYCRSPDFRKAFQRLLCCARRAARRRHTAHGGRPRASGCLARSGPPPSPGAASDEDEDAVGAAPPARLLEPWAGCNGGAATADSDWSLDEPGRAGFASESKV
Chain of 5-hydroxytryptamine receptor 2A (P14842 whole entry): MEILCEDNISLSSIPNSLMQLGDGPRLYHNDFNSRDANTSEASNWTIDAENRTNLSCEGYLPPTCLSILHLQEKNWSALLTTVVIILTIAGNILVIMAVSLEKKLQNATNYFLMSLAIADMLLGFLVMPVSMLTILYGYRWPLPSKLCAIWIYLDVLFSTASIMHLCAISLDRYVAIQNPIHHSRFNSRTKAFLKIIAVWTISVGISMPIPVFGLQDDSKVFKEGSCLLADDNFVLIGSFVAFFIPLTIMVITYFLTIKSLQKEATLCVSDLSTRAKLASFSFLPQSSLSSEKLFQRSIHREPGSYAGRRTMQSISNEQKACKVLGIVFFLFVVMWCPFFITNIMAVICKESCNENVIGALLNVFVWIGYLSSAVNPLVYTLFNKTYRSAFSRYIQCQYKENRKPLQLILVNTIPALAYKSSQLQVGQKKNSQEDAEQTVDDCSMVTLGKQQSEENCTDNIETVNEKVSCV
Chain of 5-hydroxytryptamine receptor 4 (Q62758 whole entry): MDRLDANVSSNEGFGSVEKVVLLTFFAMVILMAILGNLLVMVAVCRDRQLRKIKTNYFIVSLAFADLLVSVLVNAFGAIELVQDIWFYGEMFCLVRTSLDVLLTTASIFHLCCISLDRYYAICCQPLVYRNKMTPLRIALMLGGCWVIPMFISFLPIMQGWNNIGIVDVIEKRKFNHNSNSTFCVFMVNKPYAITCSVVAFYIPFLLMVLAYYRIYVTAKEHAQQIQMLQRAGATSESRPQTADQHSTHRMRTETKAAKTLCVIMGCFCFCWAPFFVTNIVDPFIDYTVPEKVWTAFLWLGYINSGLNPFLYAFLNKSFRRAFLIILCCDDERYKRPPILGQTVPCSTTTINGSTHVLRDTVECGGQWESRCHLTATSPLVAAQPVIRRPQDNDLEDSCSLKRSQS

Structure (SMILES): c1ccc(C(CCc2nc(CCNC3CC3)c[nH]2)c2ccccc2)cc1
- Kb [1]: 933 nM
- pKp [2]: 6.17
- Kb (Histamine H1 receptor [3]): 1.41 nM and 2.14 nM
- EC50 (Histamine H1 receptor [4]): 2290 nM
- Emax [5]: 56 and 62
- EC50 (Histamine H1 receptor [6]): 355 nM
- EC50 (Histamine H1 receptor [7]): 148 nM
- Kb (Histamine H3 receptor): > 501 nM
- Kb [8]: 5.75 nM
- Kb (Histamine H2 receptor): 20000 nM

Structure (SMILES): CNCCc1cnc(CCC(c2ccccc2)c2ccccc2)[nH]1
- Kb [9]: 14500 nM
- Kb [1]: 3550 nM
- Kb (Histamine H1 receptor [10]): 1.78 nM
- Kb (Histamine H1 receptor [3]): 0.741 nM and 1.35 nM
- EC50 (Histamine H1 receptor [4]): 490 nM
- Kb [11]: > 1580 nM
- EC50 (Histamine H1 receptor [6]): 158 nM
- Kb (Histamine H1 receptor [12]): 9.55 nM
- Kb [13]: 5750 nM
- Kb [14]: 4070 nM
- EC50 (Histamine H1 receptor [7]): 57.5 nM
- Kb (Histamine H3 receptor): > 1580 nM
- EC50 (Histamine H1 receptor [15]): 77.6 nM
- Kb (Histamine H2 receptor): 12600 nM

Structure (SMILES): CNCCc1c[nH]c(CCC(c2ccccc2)c2ccccc2)n1
- pA2 [16]: < 5.8
- pKp [2]: 6.45
- Concentration (Cavia porcellus): 0.1 µM
- Emax [5]: 55
- Concentration [17]: 0.003 µM and 0.005 µM
